From ChEMBL document CHEMBL1153240, “Microwave assisted synthesis and in vitro cytotoxicities of substituted (Z)-2-amino-5-(1-benzyl-1H-indol-3-yl)methylene-1-methyl-1H-imidazol-4(5H)-ones against human tumor cell lines” (2010)

Assays:
Format in all cases: functional
HT-29 = assay: Cytotoxicity against human HT-29 cells
Method in brief: (§1)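 NCI 60-cell-line panel, five-concentration dose-response. Cytotoxic effect was plotted against log10 drug concentration for each line. GI50 is the molar concentration giving a 50% reduction in net protein increase relative to control cells. LC50 is the concentration lethal to 50% of cells. Both were read from the curves.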

IGROV-1 = assay: Cytotoxicity against human IGROV1 cells
Method in brief: (§2)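 NCI 60-cell-line panel, five-dose response study. Effect is plotted against log10 drug concentration for each cell line. GI50 is the molar concentration giving a 50% reduction in net protein increase relative to control cells. LC50 is the concentration lethal to 50% of cells.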

NCI-H522 = assay: Cytotoxicity against human NCI-H522 cells; method in brief: as §2
SF-295 = assay: Cytotoxicity against human SF295 cells; method in brief: as §2
786-0 = assay: Cytotoxicity against human 786-0 cells; method in brief: as §2
Malme-3M = assay: Cytotoxicity against human MALME-3M cells; method in brief: as §2
A549 = assay: Cytotoxicity against human A549 cells; method in brief: as §2
SNB-19 = assay: Cytotoxicity against human SNB19 cells; method in brief: as §2
SK-MEL-2 = assay: Cytotoxicity against human SK-MEL-2 cells; method in brief: as §2
LOX IMVI = assay: Cytotoxicity against human LOXIMVI cells; method in brief: as §2
OVCAR-4 = assay: Cytotoxicity against human OVCAR4 cells; method in brief: as §2
SF-268 = assay: Cytotoxicity against human SF268 cells; method in brief: as §2
SR = assay: Cytotoxicity against human SR cells; method in brief: as §2
UO-31 = assay: Cytotoxicity against human UO31 cells
Method in brief: (§3)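 NCI 60 human tumor cell line panel, five-dose dose-response study. Cytotoxic effect was plotted against log10 drug concentration for each cell line. GI50 is the molar concentration giving 50% reduction in net protein increase versus control cells. LC50 is the concentration lethal to 50% of cells.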

HL-60 = assay: Cytotoxicity against human HL60 cells; method in brief: as §2
TK-10 = assay: Cytotoxicity against human TK10 cells; method in brief: as §3
M14 = assay: Cytotoxicity against human M14 cells; method in brief: as §2
BT-549 = assay: Cytotoxicity against human BT549 cells; method in brief: as §2
T47D = assay: Cytotoxicity against human T47D cells; method in brief: as §3
SF-539 = assay: Cytotoxicity against human SF539 cells; method in brief: as §2
SK-MEL-28 = assay: Cytotoxicity against human SK-MEL-28 cells; method in brief: as §2
NCI-H322M = assay: Cytotoxicity against human NCI-H322M cells; method in brief: as §2
HCC 2998 = assay: Cytotoxicity against human HCC2998 cells; method in brief: as §2
A498 = assay: Cytotoxicity against human A498 cells; method in brief: as §2
[1] = Cytotoxicity against human […] cells; method in brief: as §2
HOP-62 = assay: Cytotoxicity against human HOP62 cells; method in brief: as §2
KM12 = assay: Cytotoxicity against human KM12 cells; method in brief: as §2
NCI-H460 = assay: Cytotoxicity against human NCI-H460 cells; method in brief: as §2
SK-OV-3 = assay: Cytotoxicity against human SKOV3 cells; method in brief: as §2
MDA-MB-435 = assay: Cytotoxicity against human MDA-MB-435 cells; method in brief: as §1
NCI-H23 = assay: Cytotoxicity against human NCI-H23 cells; method in brief: as §2
CCRF-CEM = assay: Cytotoxicity against human CCRF-CEM cells; method in brief: as §2
UACC-257 = assay: Cytotoxicity against human UACC257 cells; method in brief: as §3
U-251 = assay: Cytotoxicity against human U251 cells; method in brief: as §3
PC-3 = assay: Cytotoxicity against human PC3 cells; method in brief: as §2
SW-620 = assay: Cytotoxicity against human SW620 cells; method in brief: as §3
OVCAR-8 = assay: Cytotoxicity against human OVCAR8 cells; method in brief: as §2
COLO 205 = assay: Cytotoxicity against human COLO205 cells; method in brief: as §1
MOLT-4 = assay: Cytotoxicity against human MOLT4 cells; method in brief: as §2
MDA-MB-468 = assay: Cytotoxicity against human MDA-MB-468 cells; method in brief: as §2
HCT-15 = assay: Cytotoxicity against human HCT15 cells; method in brief: as §2
SNB-75 = assay: Cytotoxicity against human SNB75 cells; method in brief: as §2
HOP-92 = assay: Cytotoxicity against human HOP92 cells; method in brief: as §2
NCI-H226 = assay: Cytotoxicity against human NCI-H226 cells; method in brief: as §2
HCT-116 = assay: Cytotoxicity against human HCT116 cells; method in brief: as §2
NCI/ADR-RES = assay: Cytotoxicity against human NCI/ADR-RES cells; method in brief: as §2
ACHN = assay: Cytotoxicity against human ACHN cells; method in brief: as §2
SK-MEL-5 = assay: Cytotoxicity against human SK-MEL-5 cells; method in brief: as §2
MCF7 = assay: Cytotoxicity against human MCF7 cells; method in brief: as §2
[2] = Cytotoxicity against human Hs 578T cells; method in brief: as §2
SN12C = assay: Cytotoxicity against human SN12C cells; method in brief: as §2
RXF 393 = assay: Cytotoxicity against human RXF393 cells; method in brief: as §2
MDA-MB-231 = assay: Cytotoxicity against human MDA-MB-231 cells; method in brief: as §2
CAKI-1 = assay: Cytotoxicity against human Caki1 cells; method in brief: as §2
DU-145 = assay: Cytotoxicity against human DU145 cells; method in brief: as §2
OVCAR-5 = assay: Cytotoxicity against human OVCAR5 cells; method in brief: as §2
OVCAR-3 = assay: Cytotoxicity against human OVCAR-3 cells; method in brief: as §2
EKVX = assay: Cytotoxicity against human EKVX cells; method in brief: as §2
K562 = assay: Cytotoxicity against human K562 cells; method in brief: as §2
[3] = read-out: LC50 (the source's name)

For COC(=O)c1ccc(Cn2cc(/C=C3/C(=O)N=C(N)N3C)c3ccccc32)cc1, the GI50 (HT-29) was 2.17 µM, the GI50 (IGROV-1) was 5.91 µM and the CC50 (IGROV-1; [3]) was greater than 100 µM. The GI50 (NCI-H522) was 1.93 µM, the LC50 (NCI-H522) was greater than 100 µM and the GI50 (SF-295) was 2.36 µM. It also gave a CC50 (SF-295; [3]) greater than 100 µM, a GI50 (786-0) of 1.75 µM and an LC50 (786-0) of 5.85 µM. The GI50 (Malme-3M) was 1.7 µM, the CC50 (Malme-3M; [3]) was 8.33 µM and the GI50 (A549) was 5.05 µM. It also gave a CC50 (A549; [3]) greater than 100 µM, a GI50 (SNB-19) of 2.39 µM and a CC50 (SNB-19; [3]) of 31 µM. It also gave a GI50 (SK-MEL-2) of 2.7 µM, a CC50 (SK-MEL-2; [3]) greater than 100 µM and a GI50 (LOX IMVI) of 1.89 µM. For the same molecule, the LC50 (LOX IMVI) was 8.66 µM, the GI50 (OVCAR-4) was 2.18 µM and the CC50 (OVCAR-4; [3]) was greater than 100 µM. The GI50 (SF-268) was 2.56 µM, the CC50 (SF-268; [3]) was greater than 100 µM and the GI50 (SR) was 2.48 µM. The CC50 (SR; [3]) was greater than 100 µM, the GI50 (UO-31) was 3.2 µM and the CC50 (UO-31; [3]) was greater than 100 µM. It also gave a GI50 (HL-60) of 2.67 µM, an LC50 (HL-60) greater than 100 µM and a GI50 (TK-10) of 3.16 µM. The CC50 (TK-10; [3]) was greater than 100 µM, the GI50 (M14) was 1.9 µM and the LC50 (M14) was 7.25 µM. It also gave a GI50 (BT-549) of 1.73 µM, a CC50 (BT-549; [3]) greater than 100 µM and a GI50 (T47D) of 1.5 µM. It also gave a CC50 (T47D; [3]) of 5.74 µM, a GI50 (SF-539) of 1.54 µM and a CC50 (SF-539; [3]) of 5.56 µM. The GI50 (SK-MEL-28) was 1.78 µM, the CC50 (SK-MEL-28; [3]) was 6.14 µM and the GI50 (NCI-H322M) was 2.56 µM. It also gave a CC50 (NCI-H322M; [3]) greater than 100 µM, a GI50 (HCC 2998) of 2.99 µM and a CC50 (HCC 2998; [3]) of 4.71 µM. It also gave a GI50 (A498) of 14.1 µM, a CC50 (A498; [3]) of 53.2 µM and a GI50 [1] of 3.25 µM. For the same molecule, the LC50 (concentration lethal to 50% of cells) [1] was greater than 100 µM, the GI50 (HOP-62) was 1.99 µM and the CC50 (HOP-62; [3]) was 33 µM. For the same molecule, the GI50 (KM12) was 3.18 µM, the CC50 (KM12; [3]) was greater than 100 µM and the GI50 (NCI-H460) was 2.55 µM. The CC50 (NCI-H460; [3]) was greater than 100 µM, the GI50 (SK-OV-3) was 1.98 µM and the CC50 (SK-OV-3; [3]) was 8.68 µM. For the same molecule, the GI50 (MDA-MB-435) was 1.93 µM, the GI50 (NCI-H23) was 3.23 µM and the LC50 (concentration lethal to 50% of cells) (NCI-H23) was 58.8 µM. For the same molecule, the GI50 (CCRF-CEM) was 2.91 µM, the CC50 (CCRF-CEM; [3]) was greater than 100 µM and the GI50 (UACC-257) was 17.9 µM. For the same molecule, the LC50 (UACC-257) was greater than 100 µM, the GI50 (U-251) was 1.81 µM and the CC50 (U-251; [3]) was 7.72 µM. The GI50 (PC-3) was 6.27 µM, the CC50 (PC-3; [3]) was greater than 100 µM and the GI50 (SW-620) was 2.2 µM. The CC50 (SW-620; [3]) was greater than 100 µM, the GI50 (OVCAR-8) was 3.45 µM and the CC50 (OVCAR-8; [3]) was greater than 100 µM. It also gave a GI50 (COLO 205) of 1.91 µM, a GI50 (MOLT-4) of 2.42 µM and a CC50 (MOLT-4; [3]) greater than 100 µM. The GI50 (MDA-MB-468) was 1.63 µM, the LC50 (MDA-MB-468) was 6.78 µM and the GI50 (HCT-15) was 2.27 µM. It also gave a CC50 (HCT-15; [3]) greater than 100 µM, a GI50 (SNB-75) of 1.46 µM and an LC50 (concentration lethal to 50% of cells) (SNB-75) of 5.47 µM. For the same molecule, the GI50 (HOP-92) was 1.51 µM, the CC50 (HOP-92; [3]) was 7.75 µM and the GI50 (NCI-H226) was 2.26 µM. For the same molecule, the LC50 (NCI-H226) was greater than 100 µM, the GI50 (HCT-116) was 1.79 µM and the CC50 (HCT-116; [3]) was 7.7 µM. The GI50 (NCI/ADR-RES) was 9.46 µM, the CC50 (NCI/ADR-RES; [3]) was greater than 100 µM and the GI50 (ACHN) was 1.76 µM. For the same molecule, the CC50 (ACHN; [3]) was 6.14 µM, the GI50 (SK-MEL-5) was 1.69 µM and the LC50 (SK-MEL-5) was 5.75 µM. It also gave a GI50 (MCF7) of 2.45 µM, a CC50 (MCF7; [3]) of 77.8 µM and a GI50 [2] of 2.17 µM. It also gave an LC50 [2] greater than 100 µM, a GI50 (SN12C) of 1.74 µM and a CC50 (SN12C; [3]) of 8.59 µM. For the same molecule, the GI50 (RXF 393) was 1.95 µM, the CC50 (RXF 393; [3]) was 8.71 µM and the GI50 (MDA-MB-231) was 2.01 µM. For the same molecule, the LC50 (MDA-MB-231) was 14.3 µM, the GI50 (CAKI-1) was 35.1 µM and the GI50 (DU-145) was 2.25 µM. It also gave a CC50 (DU-145; [3]) of 14.8 µM, a GI50 (OVCAR-5) of 1.9 µM and a CC50 (OVCAR-5; [3]) of 18.5 µM. The GI50 (OVCAR-3) was 2.29 µM, the CC50 (OVCAR-3; [3]) was 7.98 µM and the GI50 (EKVX) was greater than 100 µM. For the same molecule, the CC50 (EKVX; [3]) was greater than 100 µM, the GI50 (K562) was 2.23 µM and the CC50 (K562; [3]) was greater than 100 µM.
